Data from ChEMBL document CHEMBL4699650, “SAR Investigation and Discovery of Water-Soluble 1-Methyl-1,4-dihydroindeno[1,2-c]pyrazoles as Potent Tubulin Polymerization Inhibitors” (J Med Chem, 2020).

What was measured:
HepG2 [1] = assay: Induction of apoptosis in human HepG2 cells assessed as late apoptotic cells at 20 nM incubated for 24 hrs by Annexin V-PE and 7-AAD staining based flow cytometry (reference value: 2.33 %); assay type: functional
Summary of the method: (§1)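 HepG2 cells seeded at 3 × 10⁵ cells/well, adhered overnight, exposed at 5, 10 or 20 nM for 12 or 24 h. Harvested into Annexin V binding buffer and stained with annexin V-PE and 7-AAD for 15 min at room temperature in the dark, then analysed by flow cytometry. Gates: live (−/−), early apoptotic (+/−), late apoptotic (+/+), necrotic (−/+).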

[2] = Antiproliferation activity against human A549/Taxol cells assessed as cell growth inhibition measured after 72 hrs by MTT assay; assay type: functional
Summary of the method: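 Cells grown in RPMI-1640 with 10% FBS at 37 °C, 5% CO2, seeded at 4−7 × 10³ cells/well and left to adhere overnight. Exposed to a range of concentrations for 72 h, then MTT (2.5 mg/mL stock) added for 4 h. Formazan dissolved in DMSO and absorbance read at 570 nm. GI50 taken as the concentration giving 50% growth inhibition, reported as mean ± SD of at least three independent experiments.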

HepG2 [3] = assay: Induction of cell cycle arrest in human HepG2 cells assessed as accumulation in G1 phase at 20 nM incubated for 24 hrs by propidium iodide staining based flow cytometry (reference value: 60.76%); assay type: functional
HepG2 [4] = assay: Induction of apoptosis in human HepG2 cells assessed as increase in Bax expression incubated for 24 hrs by Western blot analysis; assay type: functional, cell-based; conditions: dose nM 2.5-20, time 24.0 hrs
Summary of the method: (§2)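 Lysates (20 μg protein) separated by 10% PAGE and blotted to PVDF. Probed for Bax, Bcl-2, cleaved caspase-3 and cleaved PARP, detected by ECL and quantified by densitometry.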

HepG2 [5] = assay: Induction of apoptosis in human HepG2 cells assessed as live cells at 10 nM incubated for 12 hrs by Annexin V-PE and 7-AAD staining based flow cytometry (reference value: 92.1%); assay type: functional; summary of the method: as §1
HepG2 [6] = assay: Induction of apoptosis in human HepG2 cells assessed as late apoptotic cells at 20 nM incubated for 12 hrs by Annexin V-PE and 7-AAD staining based flow cytometry (reference value: 2.79%); assay type: functional; summary of the method: as §1
HepG2 [7] = assay: Induction of apoptosis in human HepG2 cells assessed as increase in cleaved caspase-3 expression incubated for 24 hrs by Western blot analysis; assay type: functional, cell-based; conditions: dose nM 2.5-20, time 24.0 hrs; summary of the method: as §2
HepG2 [8] = assay: Antitumor activity against human HepG2 cells xenografted in iv dosed Balb/c nude mouse assessed as tumor growth inhibition administered every 2 days for 21 days; assay type: functional, organism-based; conditions: time 21.0 day
Summary of the method: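 Nude mice received 200 μL PBS containing HepG2 at 1 × 10⁷ cells/mL subcutaneously in the right armpit. Randomised at 90 mm³ tumour volume, five per group. Compound given iv as a 2.0 mg/mL solution in distilled water, 5 or 10 mg/kg every two days for 21 days, with a water vehicle group. Tumour volume (L × W²/2) and body weight recorded every 3 days. Inhibition = (1 − RTV treated/RTV vehicle) × 100%.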

HepG2 [9] = assay: Induction of apoptosis in human HepG2 cells assessed as early apoptotic cells at 20 nM incubated for 24 hrs by Annexin V-PE and 7-AAD staining based flow cytometry (reference value: 4.16 %); assay type: functional; summary of the method: as §1
HepG2 [10] = assay: Induction of apoptosis in human HepG2 cells assessed as live cells at 20 nM incubated for 24 hrs by Annexin V-PE and 7-AAD staining based flow cytometry (reference value: 93.2%); assay type: functional; summary of the method: as §1
[11] = Resistance index, ratio of GI50 for antiproliferation activity against human A549/Taxol cells to GI50 for antiproliferation activity against human A549 cells assessed as cell growth inhibition measured after 72 hrs by MTT assay
HepG2 [12] = assay: Induction of apoptosis in human HepG2 cells assessed as live cells at 5 nM incubated for 24 hrs by Annexin V-PE and 7-AAD staining based flow cytometry (reference value: 93.2%); assay type: functional; summary of the method: as §1
HepG2 [13] = assay: Induction of cell cycle arrest in human HepG2 cells assessed as accumulation in S phase at 10 nM incubated for 24 hrs by propidium iodide staining based flow cytometry (reference value: 26.65%); assay type: functional
[14] = Toxicity in Balb/c nude mouse xenografted with human HepG2 cells assessed as change in body weight at 25 mg/kg, po qd administered for 21 days measured at 3 days interval during compound dosing (reference value: - 17.2 % ); assay type: organism-based; conditions: in vivo, 504 h, time 21 day
Summary of the method: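 Nude mice received 200 μL PBS with HepG2 cells (1 × 10⁷ cells/mL) subcutaneously in the right armpit. At 90 mm³ tumour volume, randomized to 5 per group. Dosed 25 mg/kg as a 2.5 mg/mL distilled-water solution, intragastric once daily for 21 days; distilled water as vehicle. Body weight recorded every 3 days; change given as initial vs end weight.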

HepG2 [15] = assay: Induction of apoptosis in human HepG2 cells assessed as late apoptotic cells at 5 nM incubated for 24 hrs by Annexin V-PE and 7-AAD staining based flow cytometry (reference value: 2.33 %); assay type: functional; summary of the method: as §1
HepG2 [16] = assay: Induction of apoptosis in human HepG2 cells assessed as decrease in Bcl-2 expression incubated for 24 hrs by Western blot analysis; assay type: functional, cell-based; conditions: dose nM 2.5-20, time 24.0 hrs; summary of the method: as §2
HepG2 [17] = assay: Induction of cell cycle arrest in human HepG2 cells assessed as accumulation in S phase at 20 nM incubated for 24 hrs by propidium iodide staining based flow cytometry (reference value: 26.65%); assay type: functional
HepG2 [18] = assay: Induction of apoptosis in human HepG2 cells assessed as late apoptotic cells at 10 nM incubated for 12 hrs by Annexin V-PE and 7-AAD staining based flow cytometry (reference value: 2.79%); assay type: functional; summary of the method: as §1
HepG2 [19] = assay: Antitumor activity against human HepG2 cells xenografted in Balb/c nude mouse assessed as reduction in tumor volume at 25 mg/kg, ig qd administered for 21 days measured at 3 days interval during compound dosing relative to control; assay type: functional; design: scale not given: the % may be the effect or the level left; conditions: time 21 day
HepG2 [20] = assay: Induction of apoptosis in human HepG2 cells assessed as live cells at 5 nM incubated for 12 hrs by Annexin V-PE and 7-AAD staining based flow cytometry (reference value: 92.1%); assay type: functional; summary of the method: as §1
[21] = Toxicity in Balb/c nude mouse xenografted with human HepG2 cells assessed as adverse signs at 5 to 10 mg/kg, iv administered every 2 days for 21 days; assay type: organism-based; conditions: in vivo, 504 h, dose 5-10 mg/kg, time 21 day

`CCOc1cccc(Nc2nn(C)c3c2Cc2cc(OCC)c(OCCCN)cc2-3)c1` showed an Activity (HepG2 [1]) of 10.7%, a GI50 [2] of 14.7 nM and an Activity (HepG2 [3]) of 3.11%. For the same molecule, the Activity (HepG2 [4]) was “Dose-dependent effect”, the Activity (HepG2 [5]) was 85.2% and the Activity (HepG2 [6]) was 6.42%. For the same molecule, the Activity (HepG2 [7]) was “Dose-dependent effect”, the Activity (HepG2 [8]) was “Dose-dependent effect” and the Activity (HepG2 [9]) was 36.6%. For the same molecule, the Activity (HepG2 [10]) was 50.2%, the RatioGI50 [11] was 4 and the Activity (HepG2 [12]) was 85.6%. For the same molecule, the Activity (HepG2 [13]) was 26.85%, the Activity [14] was -18.5% and the Activity (HepG2 [15]) was 4.33%. The Activity (HepG2 [16]) was “Dose-dependent effect”, the Activity (HepG2 [17]) was 8.43% and the Activity (HepG2 [18]) was 4.39%. For the same molecule, the Activity (HepG2 [19]) was 57%, the Activity (HepG2 [20]) was 90.4% and the Activity [21] was “Non-Toxic”.
